Measurements reported in ChEMBL document CHEMBL1157150, “Synthesis, structure and antibacterial activity of novel 1-(5-substituted-3-substituted-4,5-dihydropyrazol-1-yl)ethanone oxime ester derivatives” (Bioorg Med Chem, 2008).
Values after ≈ are worked out from the molar mass of the structure shown. Active and inactive are the calls of the source. The calls are words filed in the database; no cut-off is given here.

Experiments:
Bacillus subtilis = test: microbe, parasite or virus in culture; assay type: functional; settings: ATCC 6633
Staphylococcus aureus = test: Antibacterial activity against Staphylococcus aureus ATCC 6538; assay type: functional
Escherichia coli = test: Antibacterial activity against Escherichia coli ATCC 35218; assay type: functional
[1] = Inhibition of Escherichia coli DNA gyrase supercoiling activity
Pseudomonas aeruginosa = test: Antibacterial activity against Pseudomonas aeruginosa ATCC 13525; assay type: functional, organism-based
Method in brief: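 Broth microdilution in MH medium with an inoculum of about 10⁵ cfu/mL. Compounds were serially diluted from a DMSO stock and incubated 24 h at 37 °C. MIC was read visually, then confirmed colorimetrically: MTT (2 mg/mL in PBS, pH 7.4) was added for 4–5 h at room temperature, the dye was extracted with isopropanol/5% 1 mol/L HCl for 12 h, and OD was read at 550 nm.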

Pseudomonas fluorescens = test: Antibacterial activity against Pseudomonas fluorescens ATCC 13525; assay type: functional

| Compound | MIC (Bacillus subtilis) [mg/L] | MIC (Staphylococcus aureus) [mg/L] | MIC (Escherichia coli) [mg/L] | IC50 [1] [mg/L] | Activity (Pseudomonas aeruginosa) | MIC (Pseudomonas fluorescens) [mg/L] |
| --- | --- | --- | --- | --- | --- | --- |
| C=CC(=O)O/N=C(/C)N1N=C(c2ccc(Cl)cc2Cl)CC1c1ccccc1F (configuration not stated) | 3.12 (≈ 7.44 µM) | 3.12 (≈ 7.44 µM) | 3.12 (≈ 7.44 µM) | 100 (≈ 238 µM) | Active | 12.5 (≈ 29.7 µM) |
| C/C(=N/OC(=O)c1ccco1)N1N=C(c2ccc(Cl)cc2Cl)CC1c1ccc(C(F)(F)F)cc1 (configuration not stated) | 1.56 (≈ 3.06 µM) | 3.12 (≈ 6.12 µM) | 3.12 (≈ 6.12 µM) | 8 (≈ 15.7 µM) | Active | 1.56 (≈ 3.06 µM) |
